Here are results for two molecules from paper PMC5511061 (ACS infectious diseases, 2017).

Data set [1] relates to T. brucei brucei Lister 427 bloodstream-form (BSF) cells. Put plainly: T. brucei cell viability growth assay. In kind it is cell-based, Trypanosoma brucei brucei.
Data set [2] addresses T1, human AdoMetDC (HsAdoMetDC) (Homo sapiens, UniProt P17707).
T1 sequence (P17707 1-334): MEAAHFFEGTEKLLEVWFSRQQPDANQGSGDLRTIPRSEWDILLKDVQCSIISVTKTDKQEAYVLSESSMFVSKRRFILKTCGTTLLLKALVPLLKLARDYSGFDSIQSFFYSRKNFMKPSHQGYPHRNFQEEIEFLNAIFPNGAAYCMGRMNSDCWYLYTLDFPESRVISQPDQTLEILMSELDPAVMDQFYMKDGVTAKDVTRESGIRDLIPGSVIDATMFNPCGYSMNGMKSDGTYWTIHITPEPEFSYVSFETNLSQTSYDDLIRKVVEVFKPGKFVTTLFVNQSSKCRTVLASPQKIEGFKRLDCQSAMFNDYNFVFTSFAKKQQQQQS
Put plainly: RapidFire-MS end-point AdoMetDC activity assay, human enzyme. The class given is biochemical.

The test system of data set [3] is prozyme levels in T. brucei cells. Put plainly: Western blotting analysis of prozyme expression levels in treated cells. The class given is cell-based, Trypanosoma brucei. The following applies: cells grown 24 h with 1–2 × EC50 of compound versus vehicle. Summed up:
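Bloodstream-form T. brucei treated 24 h with test compound; DMSO vehicle as neutral control and a reference AdoMetDC inhibitor as positive control. Cells harvested, lysed and run on SDS-PAGE. Blots probed with rabbit polyclonal anti-T. brucei prozyme (1000-fold dilution, Tris-buffered saline, 5% blocker). Membrane cut by molecular-weight marker; upper section probed with rabbit anti-BiP (100,000-fold) as loading control. Prozyme compared with vehicle.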

The test system of the next data set is T. brucei cells. Put plainly: Rescue of cell growth inhibition with spermidine. In kind it is cell-based, Trypanosoma brucei.
Data set [4] is described as follows: In vitro metabolic stability in hepatic microsomes, human. The following applies: both. The class given is in vitro ADME.
Data set [5] in a line: In vitro metabolic stability in hepatic microsomes, mouse. The class given is in vitro ADME. The following applies: male, CD-1, mouse.
In data set [6] the test system is P-glycoprotein (human MDR1). The data set can be described thus: MDCKII-hMDR1 monolayer permeability assay. The class given is in vitro ADME. The following applies: dog, MDCK-MDR1.
A further data set has as its system HsAdoMetDC. To be noted: human versus T. brucei enzyme; cited from earlier work.

One may read the EC50 as the midpoint of the concentration-response curve. By IC50 is commonly meant the concentration needed to halve the response being measured. A high value points to lower potency. As usually defined, the half-life is how long it takes for the measured level to halve. High values mean slow loss, low ones fast loss. As usually defined, the Papp A→B is how fast a substance crosses the layer from the apical side. Read a low Papp A→B as poor permeation. For the molecule `Cc1nc2c(N)ncnc2n1[C@@H]1O[C@H](CN(C)C/C=C\CN)[C@@H](O)[C@H]1O` [Compound 1], the “EC50 fold below measured IC50 on the enzyme” value in data set [1] amounted to 100 fold. Besides, the EC50 in data set [1] (Trypanosoma brucei, 48 h, read-out: T. brucei cell EC50) was 1.8 nM; with T. brucei cells (Trypanosoma brucei, read-out: T. brucei cell EC50, – Spd), 0.3 nM. Also, in data set [2], the midpoint of inhibition, the IC50, lay at 110 nM. For the same molecule, the Prozyme induction entry in data set [3] was “yes”. Moreover, the “rescue of cell growth inhibition by spermidine supplementation” value in the data set with T. brucei cells (over 100× EC50 concentrations of compound, 1 mM spermidine) is listed as “full rescue”. Besides, the half-life at 1 μM in data set [4] and in data set [5] was more than 1.5 h throughout. This molecule also yielded a Papp A→B in data set [6] of 1.1 ×10⁻⁶ cm/s.
As for `Cl.Cl.Cl.N=C(N)c1cccc(/C=N/N=C(\N)N/N=C/c2cccc(C(=N)N)c2)c1` [CGP 40215A], in the data set with HsAdoMetDC, the “fold more potent against HsAdoMetDC” value is 500 fold.
